Measured values reported in ChEMBL document CHEMBL4699489, “Optimized Opioid-Neurotensin Multitarget Peptides: From Design to Structure-Activity Relationship Studies” (J Med Chem, 2020).
The source made the active and inactive calls. Numbered stars: 1 amine (or outer) side, 2 acyl side, 3 side chain; on linkers, the order of the positions; unused ones are H or OH. Square brackets hold non-standard residues; d marks the D form. Peptide text beside a SMILES is read from it. X1 = O=C1[C@@H](N[*:1])Cc2ccccc2CN1CCC(=O)[*:2]; X2 = O=C([C@@H]1Cc2cc(O)ccc2CN1[*:1])[*:2]; Dmt = Cc1cc(O)cc(C)c1C[C@H](N)C(=O)O; β3hR = N=C(N)NCCC[C@H](N)CC(=O)O; Tle = CC(C)(C)[C@H](N)C(=O)O

How the values were obtained:
Mu-type opioid receptor [1] = target: T1, Mu-type opioid receptor (Homo sapiens, UniProt P35372); assay: Displacement of [3H]-DAMGO from recombinant human mu opioid receptor expressed in CHO cell membrane incubated for 60 mins by liquid scintillation counting method; format: cell membranes
Method in brief: (§1)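 Membranes from CHO-hMOR, -hDOR or -hKOR cells, homogenized and washed in 50 mM Tris-HCl pH 7.4. Membranes (15–20 μg) incubated with [3H]DAMGO (MOR), [3H]diprenorphine (DOR) or [3H]U69,593 (KOR) plus graded peptide, 60 min at 25 °C. Nonspecific binding with 1–10 μM of the unlabelled ligand. GF/C filtration, scintillation counting. Ki by Cheng–Prusoff. Duplicate, three independent experiments.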

[2] = target: T2, Delta-type opioid receptor (Homo sapiens, UniProt P41143); assay: Displacement of [3H]-Diprenorphine from recombinant human delta opioid receptor expressed in CHO cell membrane incubated for 60 mins by liquid scintillation counting method; format: cell membranes; method in brief: as §1
[3] = target: T3, Kappa-type opioid receptor (Homo sapiens, UniProt P41145); assay: Displacement of [3H]-U69593 from recombinant human kappa opioid receptor expressed in CHO cell membrane incubated for 60 mins by liquid scintillation counting method; format: cell membranes; method in brief: as §1
Mu-type opioid receptor [4] = target: T1, Mu-type opioid receptor; assay: Agonist activity at human MOR expressed in CHO cell membranes assessed as stimulation of [35S]-GTPgammaS binding incubated for 1 hr by liquid scintillation counting assay relative to DAMGO; format: functional; conditions: time 60.0 min
Method in brief: (§2)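 Membranes from CHO cells stably expressing hMOR, hDOR or hKOR, prepared in 20 mM HEPES, 10 mM MgCl2, 100 mM NaCl, pH 7.4. Membranes (5–10 μg) incubated with 0.05 nM [35S]GTPγS, 10 μM GDP and graded peptide concentrations, 60 min at 25 °C. Nonspecific binding with 10 μM GTPγS, basal without ligand. GF/B filtration, scintillation counting. EC50 and Emax by nonlinear regression; Emax relative to DAMGO, DPDPE or U69,593. Duplicate, three independent experiments.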

Mu-type opioid receptor [5] = target: T1, Mu-type opioid receptor; assay: Agonist activity at human MOR expressed in human U2OS cells assessed as increase in beta arrestin2 recruitment incubated for 90 mins by pathhunter beta-arrestin assay; format: cell-based
Method in brief: (§3)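 U2OS cells stably coexpressing hMOR and enzyme acceptor-tagged β-arrestin-2, seeded at 5000 cells/well and kept 24 h at 37 °C. Graded peptide concentrations in PBS added for 90 min at 37 °C, then detection mix for 60 min at room temperature. Chemiluminescence read-out. EC50 and Emax (relative to DAMGO) by nonlinear regression. Duplicate, three independent experiments.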

Mu-type opioid receptor [6] = target: T1, Mu-type opioid receptor; assay: Agonist activity at human MOR expressed in human U2OS cells assessed as increase in beta arrestin2 recruitment incubated for 90 mins by pathhunter beta-arrestin assay relative to DAMGO; format: cell-based; conditions: filed as partial agonist; method in brief: as §3
[7] = target: T2, Delta-type opioid receptor; assay: Agonist activity at human DOR stably expressed in CHO cell membranes assessed as stimulation of [35S]-GTPgammaS binding incubated for 1 hr by liquid scintillation counting assay; format: functional; method in brief: as §2
[8] = target: T2, Delta-type opioid receptor; assay: Agonist activity at human DOR stably expressed in CHO cell membranes assessed as stimulation of [35S]-GTPgammaS binding incubated for 1 hr by liquid scintillation counting assay relative to DPDPE; format: functional; conditions: time 60.0 min; method in brief: as §2
[9] = target: T3, Kappa-type opioid receptor; assay: Agonist activity at human KOR stably expressed in CHO cell membranes assessed as stimulation of [35S]-GTPgammaS binding incubated for 1 hr by liquid scintillation counting assay; format: functional; method in brief: as §2
Mus musculus [10] = assay: Antinociceptive activity in CD-1 mouse model of thermal-induced nociception assessed as increase in tail withdrawal latency 1.82 umol/kg, sc measured after 2 to 24 hrs by tail-flick test; format: functional, organism-based; conditions: dose 1.82 µmol/kg, time hrs 2-24
Method in brief: (§4)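 Male CD-1 mice, 30–35 g, 8 weeks old, 5–6 per group, each mouse tested once. Peptide or saline given sc. Radiant-heat tail-flick latency measured before dosing and at 15 min, 30 min, hourly to 8 h, and at 24 h, with a 10 s cutoff. %MPE = [(test latency − basal latency)/(cutoff − basal latency)] × 100. Two-way ANOVA with Bonferroni post hoc test, P < 0.05.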

Mus musculus [11] = assay: Antinociceptive activity in CD-1 mouse model of thermal-induced nociception assessed as maximum possible effect at 1.82 umol/kg, sc measured at 1 hr by tail-flick test; format: functional; conditions: dose 1.82 µmol/kg
[12] = target: T4, Neurotensin receptor type 1 (Homo sapiens, UniProt P30989); assay: Displacement of [125I]-neurotensin from human recombinant NTS1 stably expressed in CHO-K1 cell membranes incubated for 60 mins by gamma counter method
[13] = target: Neurotensin receptor type 2 (Homo sapiens, UniProt O95665); assay: Displacement of [125I]-neurotensin from human recombinant NTS2 stably expressed in human 1321N1 cell membranes incubated for 60 mins by gamma counter method
Mu-type opioid receptor [14] = target: T1, Mu-type opioid receptor; assay: Agonist activity at human MOR stably expressed in CHO cell membranes assessed as stimulation of [35S]-GTPgammaS binding incubated for 1 hr by liquid scintillation counting assay; format: functional; method in brief: as §2
[15] = target: T3, Kappa-type opioid receptor; assay: Agonist activity at human KOR stably expressed in CHO cell membranes assessed as stimulation of [35S]-GTPgammaS binding incubated for 1 hr by liquid scintillation counting assay relative to U69593; format: functional; conditions: time 60.0 min; method in brief: as §2
[16] = target: T4, Neurotensin receptor type 1; assay: Agonist activity at human NTS1 expressed in HEK293 cells co-expressing Galphaq/RlucII/GFP10-Ggamma1/Gbeta1 assessed as increase in Galphaq activation incubated for 10 mins in presence of coelenterazine 400A by BRET assay; format: cell-based
[17] = target: T4, Neurotensin receptor type 1; assay: Agonist activity at human NTS1 expressed in HEK293 cells co-expressing Galphaq/RlucII/GFP10-Ggamma1/Gbeta1 assessed as increase in Gq activation incubated for 10 mins in presence of coelenterazine 400A by BRET assay relative to NT (8-13); format: cell-based
Mus musculus [18] = assay: Antinociceptive activity in CD-1 mouse model of thermal-induced nociception assessed as increase in tail withdrawal latency at 2.64 umol/kg, sc measured up to 8 hrs by tail-flick test; format: functional, organism-based; conditions: dose 2.64 µmol/kg, time hrs <=8; method in brief: as §4
Mus musculus [19] = assay: Antinociceptive activity in CD-1 mouse model of thermal-induced nociception assessed as maximum possible effect at 2.64 uM/kg, sc measured at 1 hr interval for 2 to 7 hrs by tail-flick test; format: functional; conditions: dose 2.64 µmol/kg; time hrs 2-7; method in brief: as §4
Mu-type opioid receptor [20] = target: T1, Mu-type opioid receptor; assay: Potency index, ratio of PK20 Ki to test compound Ki for displacement of [3H]-DAMGO from recombinant human mu opioid receptor expressed in CHO cell membranes
[21] = target: T4, Neurotensin receptor type 1; assay: […], ratio of compound EC50 to NT(8-13) EC50 for agonist activity at human NTS1 expressed in HEK293 cells co-expressing Galphaq/RlucII/GFP10-Ggamma1/Gbeta1 assessed as increase in Gq activation incubated for 10 mins in presence of coelenterazine 400A by measuring fold value by BRET assay; format: cell-based; conditions: hek293, 10 min
Mus musculus [22] = assay: Antinociceptive activity in CD-1 mouse model of thermal-induced nociception assessed as maximum possible effect at 5.52 umol/kg, sc measured at 1 hr interval for 2 to 3 hrs by tail-flick test; format: functional; conditions: dose 5.52 µmol/kg; time hrs 2-3; method in brief: as §4
Mus musculus [23] = assay: Antinociceptive activity in CD-1 mouse model of thermal-induced nociception assessed as increase in tail withdrawal latency at 5.52 umol/kg, sc measured after 3 hrs by tail-flick test; format: functional, organism-based; conditions: dose 5.52 µmol/kg, time hrs >=3; method in brief: as §4

T3 sequence (P41145 whole entry): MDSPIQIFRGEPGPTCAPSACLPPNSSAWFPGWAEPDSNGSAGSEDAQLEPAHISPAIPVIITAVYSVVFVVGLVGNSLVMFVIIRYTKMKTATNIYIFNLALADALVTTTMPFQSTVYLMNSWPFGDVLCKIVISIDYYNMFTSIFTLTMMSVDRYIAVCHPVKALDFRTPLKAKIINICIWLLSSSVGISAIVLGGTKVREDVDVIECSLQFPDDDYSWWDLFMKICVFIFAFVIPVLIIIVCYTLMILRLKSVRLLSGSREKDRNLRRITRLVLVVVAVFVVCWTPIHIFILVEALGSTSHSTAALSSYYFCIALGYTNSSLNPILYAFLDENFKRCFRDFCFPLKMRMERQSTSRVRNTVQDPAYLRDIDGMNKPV
Chain of Neurotensin receptor type 2 (O95665 whole entry): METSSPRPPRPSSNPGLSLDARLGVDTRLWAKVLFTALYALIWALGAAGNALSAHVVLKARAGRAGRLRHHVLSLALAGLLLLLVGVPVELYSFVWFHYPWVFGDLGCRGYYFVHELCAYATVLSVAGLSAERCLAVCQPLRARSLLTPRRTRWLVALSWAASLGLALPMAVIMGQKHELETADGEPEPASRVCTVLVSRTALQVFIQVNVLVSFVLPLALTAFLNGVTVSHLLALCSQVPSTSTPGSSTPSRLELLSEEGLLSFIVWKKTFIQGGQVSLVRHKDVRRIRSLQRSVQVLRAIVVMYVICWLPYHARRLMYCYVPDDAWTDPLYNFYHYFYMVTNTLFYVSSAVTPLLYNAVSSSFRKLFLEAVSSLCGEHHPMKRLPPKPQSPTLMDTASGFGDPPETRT
T2 sequence (P41143 whole entry): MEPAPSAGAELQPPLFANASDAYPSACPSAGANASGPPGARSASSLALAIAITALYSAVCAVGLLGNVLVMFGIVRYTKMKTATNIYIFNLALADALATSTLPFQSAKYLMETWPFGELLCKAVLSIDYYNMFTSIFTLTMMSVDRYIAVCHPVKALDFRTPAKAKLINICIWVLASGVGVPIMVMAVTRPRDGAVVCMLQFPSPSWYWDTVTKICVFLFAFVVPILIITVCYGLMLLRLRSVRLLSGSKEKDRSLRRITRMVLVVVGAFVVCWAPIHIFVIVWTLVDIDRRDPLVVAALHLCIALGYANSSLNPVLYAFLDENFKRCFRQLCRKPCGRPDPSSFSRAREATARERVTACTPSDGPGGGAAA
T4 sequence (P30989 whole entry): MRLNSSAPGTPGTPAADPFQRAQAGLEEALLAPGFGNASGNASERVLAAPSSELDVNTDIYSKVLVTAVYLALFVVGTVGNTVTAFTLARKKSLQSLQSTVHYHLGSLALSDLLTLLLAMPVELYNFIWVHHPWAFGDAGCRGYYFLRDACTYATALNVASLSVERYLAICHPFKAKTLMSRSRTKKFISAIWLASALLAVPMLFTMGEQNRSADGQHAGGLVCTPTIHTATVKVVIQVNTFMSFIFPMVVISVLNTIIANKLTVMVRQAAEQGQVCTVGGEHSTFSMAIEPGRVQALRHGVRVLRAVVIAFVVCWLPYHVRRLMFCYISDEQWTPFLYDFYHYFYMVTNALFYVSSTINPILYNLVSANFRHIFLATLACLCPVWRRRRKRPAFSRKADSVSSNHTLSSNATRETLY
T1 sequence (P35372 whole entry): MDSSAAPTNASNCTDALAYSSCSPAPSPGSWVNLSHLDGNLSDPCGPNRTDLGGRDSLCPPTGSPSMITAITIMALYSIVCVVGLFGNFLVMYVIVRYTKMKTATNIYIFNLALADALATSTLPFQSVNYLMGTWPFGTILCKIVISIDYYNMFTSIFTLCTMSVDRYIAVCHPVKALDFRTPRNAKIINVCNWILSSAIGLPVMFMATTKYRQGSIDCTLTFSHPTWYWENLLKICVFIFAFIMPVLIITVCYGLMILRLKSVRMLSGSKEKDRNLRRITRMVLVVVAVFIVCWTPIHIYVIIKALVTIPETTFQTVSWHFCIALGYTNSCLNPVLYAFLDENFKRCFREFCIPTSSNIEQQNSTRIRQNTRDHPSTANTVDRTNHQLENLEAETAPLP

| Compound | Ki (Mu-type opioid receptor [1]) [nM] | Ki [2] [nM] | Ki [3] [nM] | Emax (Mu-type opioid receptor [4]; filed as agonist) [%] | EC50 (Mu-type opioid receptor [5]) [nM] | Emax (Mu-type opioid receptor [6]) [%] | EC50 [7] [nM] | Emax ([8]; filed as agonist) [%] | EC50 [9] [nM] | Ki [12] [nM] | Ki [13] [nM] | EC50 (Mu-type opioid receptor [14]) [nM] | Emax ([15]; filed as partial agonist) [%] | EC50 [16] [nM] | Emax [17] [%] | other results |
| --- | --- | --- | --- | --- | --- | --- | --- | --- | --- | --- | --- | --- | --- | --- | --- | --- |
| Cc1cc(O)cc(C)c1C[C@H](N)C(=O)N[C@H](CCCNC(=N)N)C(=O)N[C@H]1Cc2ccccc2CN(CCC(N)=O)C1=O | 0.14 | 1.51 | 16.6 | 100 | 5.53 | 107 | 1.27 | 104 | > 10000 |  |  |  |  |  |  | Activity (Mus musculus [10]): inactive; MPE (Mus musculus [11]): 80% |
| Cc1cc(O)cc(C)c1C[C@H](NC(=O)[C@@H]1CCCN1C(=O)[C@H](CCCNC(=N)N)NC(=O)C[C@H](CCCNC(=N)N)NC(=O)CCN1Cc2ccccc2C[C@H](NC(=O)[C@@H](CCCNC(=N)N)NC(=O)[C@@H](N)Cc2c(C)cc(O)cc2C)C1=O)C(=O)N[C@H](C(=O)N[C@@H](CC(C)C)C(=O)O)C(C)(C)C (H-[Dmt][dR][X1][β3hR]RP[Dmt][Tle]L-OH) | 1.75 | 101 | 27.9 | 94 | 1070 | 68 | 305 | 99 | 158 | 4 | 0.003 | 28.7 | 46 | 0.86 | 114 | Activity (Mus musculus [18]): Active; MPE (Mus musculus [19]): >=80% |
| Cc1cc(O)cc(C)c1C[C@H](N)C(=O)N[C@H](CCCNC(=N)N)C(=O)N[C@H]1Cc2ccccc2CN(CCC(=O)N[C@@H](CCCNC(=N)N)C(=O)N[C@@H](CCCNC(=N)N)C(=O)N2CCC[C@H]2C(=O)N2Cc3ccc(O)cc3C[C@H]2C(=O)N[C@H](C(=O)N[C@@H](CC(C)C)C(=O)O)C(C)(C)C)C1=O (H-[Dmt][dR][X1]RRP[X2][Tle]L-OH) | 1.67 | 105 | 22.4 | 98 | 934 | 67 | 227 | 97 | 399 | 4710 | 1.72 | 4.56 |  | 1900 | 74 | Ratio Ki (Mu-type opioid receptor [20]): 2; Emax [15]: 20%; Ratio EC50 [21]: 13000 |
| Cc1cc(O)cc(C)c1C[C@H](N)C(=O)N[C@H](CCCCN)C(=O)N[C@@H](Cc1ccccc1)C(=O)N[C@@H](Cc1ccccc1)C(=O)N[C@@H](CCCCN)C(=O)N[C@@H](CCCCN)C(=O)N1CCC[C@H]1C(=O)N[C@@H](Cc1ccccc1)C(=O)N[C@H](C(=O)N[C@@H](CC(C)C)C(=O)O)C(C)(C)C (H-[Dmt][dK]FFKKPF[Tle]L-OH) | 4.13 | 46.4 | 33.5 |  | 956 | 69 | 479 |  | 47.1 | 188 | 29.5 | 13.3 | 65 | 19.1 | 101 | Emax (Mu-type opioid receptor [4]; filed as partial agonist): 91%; Emax ([8]; filed as partial agonist): 78%; MPE (Mus musculus [22]): 80%; Activity (Mus musculus [23]): inactive |
